Shown are actives, neighbours in structure and some others; about 1.9% of the full set was active somewhere.
NS3 helicase inh = inhibitors of HCV NS3 helicase, primary screen, biochemical, Cy5 molecular beacon fluorescence. NS3 helicase DNA unwinding. inhibition, % at 10.9 µM. 290,000 tested, 0.56% active;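 active means inhibition above the mean of all tested compounds plus 3 SD, set per campaign, cut at about 35% in these data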;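 further: 0% = DMSO wells and 100% = thioflavine S control wells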
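System: Hepatitis C virus NS3 helicase domain fragment enzyme | Reagent: Annealed dual-labelled DNA beacon duplex, ATP-started | Compound dosing: 10.9 µM single point, 0.8% DMSO | Incubation: 1 h reaction at 25 °C, ATP-initiated | Technique: Cy5 fluorescence | Evaluation: Percent inhibition from t60/t0 fluorescence ratio | Benchmarks: Low DMSO, high thioflavine S at 110 µM | Replication: Singlicate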
core dimer inh = inhibitors of HCV core protein dimerization, primary screen, biochemical, TR-FRET, high-throughput | TR-FRET GST/Flag-core106 dimerization, 1536-well | inhibition, % at 5 µM | 300,000 tested, 0.33% active | AID 1899, 2009;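 active means inhibition above the mean of all tested compounds plus 3 SD, set per screening campaign, cut at about 45% in these data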
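System: GST-tagged and Flag-tagged HCV core protein residues 1-106 / Input: core106 proteins, GST 13.5 nM and Flag 17 nM / Buffer or medium: KF-containing HEPES buffer, pH 7.45, DTT, CHAPS, BSA / Probe or stimulus: Eu-anti-GST and XL665-anti-Flag labelled anti-tag antibodies / Schedule: 4 h, 22.5 °C incubation / Technique: TR-FRET 671 and 617 nm emission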
pCIP destab = p/CIP-EGFP fusion destabilizers, primary screen, fluorescence, F442A cells. Q05BA5. 16 h. decrease of EGFP signal, % at 10 µM. 290,000 tested, 0.01% active. AID 1984, 2009;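 active means EGFP signal decrease of at least 30% at 10 µM or well 3 SD below plate mean, unless failing retest; inactive means the rest, including hits failing retest or dose response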
Target sequence (Q05BA5 1-1403): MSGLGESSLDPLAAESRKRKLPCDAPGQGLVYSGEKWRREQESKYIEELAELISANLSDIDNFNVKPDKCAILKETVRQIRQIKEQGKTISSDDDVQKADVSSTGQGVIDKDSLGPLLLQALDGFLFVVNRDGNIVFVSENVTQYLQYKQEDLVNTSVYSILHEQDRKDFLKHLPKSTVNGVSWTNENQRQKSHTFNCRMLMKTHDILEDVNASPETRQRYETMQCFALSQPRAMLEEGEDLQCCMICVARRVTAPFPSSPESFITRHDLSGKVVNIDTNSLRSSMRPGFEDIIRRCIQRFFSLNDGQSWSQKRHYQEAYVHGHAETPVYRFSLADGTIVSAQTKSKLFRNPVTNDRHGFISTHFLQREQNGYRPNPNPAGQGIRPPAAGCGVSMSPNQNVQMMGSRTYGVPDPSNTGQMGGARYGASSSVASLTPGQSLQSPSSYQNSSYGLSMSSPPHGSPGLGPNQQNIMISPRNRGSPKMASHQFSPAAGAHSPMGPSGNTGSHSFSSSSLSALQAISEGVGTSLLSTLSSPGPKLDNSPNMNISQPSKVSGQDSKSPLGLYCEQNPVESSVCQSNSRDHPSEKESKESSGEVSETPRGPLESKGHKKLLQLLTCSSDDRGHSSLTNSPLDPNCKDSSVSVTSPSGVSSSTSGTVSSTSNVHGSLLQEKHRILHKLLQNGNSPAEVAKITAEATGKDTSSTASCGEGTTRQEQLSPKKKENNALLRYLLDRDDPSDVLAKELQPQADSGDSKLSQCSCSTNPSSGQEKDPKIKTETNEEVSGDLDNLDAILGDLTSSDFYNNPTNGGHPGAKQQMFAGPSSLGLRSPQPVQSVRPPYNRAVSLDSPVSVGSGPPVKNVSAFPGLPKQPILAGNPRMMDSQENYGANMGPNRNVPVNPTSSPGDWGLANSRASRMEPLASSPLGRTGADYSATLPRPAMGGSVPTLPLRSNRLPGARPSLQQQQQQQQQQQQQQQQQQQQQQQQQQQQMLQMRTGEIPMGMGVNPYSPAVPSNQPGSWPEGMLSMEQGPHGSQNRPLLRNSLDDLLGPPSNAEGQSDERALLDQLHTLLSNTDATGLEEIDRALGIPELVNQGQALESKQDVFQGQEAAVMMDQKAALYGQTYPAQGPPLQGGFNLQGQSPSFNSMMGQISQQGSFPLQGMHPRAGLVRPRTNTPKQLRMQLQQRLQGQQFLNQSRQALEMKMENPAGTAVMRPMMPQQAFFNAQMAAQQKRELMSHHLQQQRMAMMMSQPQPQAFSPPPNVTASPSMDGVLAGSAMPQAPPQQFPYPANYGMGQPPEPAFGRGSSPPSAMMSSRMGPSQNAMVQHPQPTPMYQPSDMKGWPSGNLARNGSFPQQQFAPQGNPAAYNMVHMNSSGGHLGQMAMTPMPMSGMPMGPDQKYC
GPR7 antagonist = GPR7 receptor antagonists, primary screen, cell-based, fluorescence, single concentration; Neuropeptides B/W receptor type 1 (Homo sapiens), P48145; GPR7-expressing cells, fluorescence antagonist assay; inhibition, % at 4.4 µM; 290,000 tested, 1.1% active; AID 1861, 2009; in the data active means inhibition above about 16%, passing the limit was not always enough;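 further: cells stimulated with the agonist NPW; 0% = agonist with vehicle and 100% = vehicle without agonist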
FID counter = compounds displacing fluorescent DNA intercalator, primary screen, artefact control for HCV NS3 helicase inhibitor project, biochemical, FID fluorescence. inhibition, % at 7.9 µM. 290,000 tested, 0.17% active. DNA fluorescent intercalator displacement; in the data active means inhibition above about 37%;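 further: 0% = vehicle and 100% = reference compound; higher means more ethidium bromide displaced from hairpin DNA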
GPR7 antag conf = GPR7 receptor antagonists, confirmation, cell-based, fluorescence, single concentration. shares compounds with GPR7 antagonist. GPR7-expressing cells, calcium fluorescence antagonist mode. inhibition, % at 4.4 µM. 2,400 tested, 52% active. AID 1952, 2009; in the data active means inhibition above about 24%;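 further: stimulated with the GPR7 agonist NPW; 0% = agonist plus vehicle and 100% = vehicle alone without agonist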
MCHR1 antagonist = MCHR1 antagonists in cells, counter-screen for GPR7 antagonist project, cell-based, fluorescence, human; AID 2148, 2009; 2,400 tested, 62% active; inhibition, % at 4.4 µM; shares compounds with GPR7 antagonist; MCHR1-expressing cells, fluorescence antagonist assay; in the data active means inhibition above about 22%;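 further: 0% = vehicle with agonist and 100% = vehicle without agonist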
* = called active by the depositor; / = not tested or not shown.

SMILES	NS3 helicase inh	core dimer inh	pCIP destab	GPR7 antagonist	FID counter	GPR7 antag conf	MCHR1 antagonist
COc1ccc(OC)c(NC(=O)COC(=O)c2c3c(nc4ccccc24)CCCC3)c1	-9	7	0	-7	-26	/	/
COCCn1c(SCC(=O)N(C)c2ccccc2)nc2c([nH]c3ccccc32)c1=O	18	-5	-9	31*	-41	-19	-2
CCC(=O)N1CCN(c2ccccc2NC(=O)COc2cc(C)ccc2C(C)C)CC1	-4	-3	0	34*	-37	27*	51*
COc1cc(-c2noc(C)c2/C=C/c2cccc([N+](=O)[O-])c2)cc(OC)c1OC	1	0	-7	35*	-27	46*	65*
O=C(COC(=O)C1c2ccccc2Oc2ccccc21)Nc1ccc2c(c1)OCO2	-11	35	-1	-8	-10	/	/
COCCN1Cc2cccc(C(=O)Nc3ccc(S(=O)(=O)N4CCCCC4)cc3)c2C1=O	25	-7	-11	24*	-6	-7	-9
O=C(OCC(=O)N1CCN(c2ccccc2)CC1)c1ccc(O)cc1O	-4	3	8	26*	-15	15	6
O=C(NNS(=O)(=O)c1ccc(Cl)cc1)c1ccc(S(=O)(=O)N2CCCCC2)cc1	2	-9	10	1	-27	/	/
Cc1ccc(N(CC(=O)N2CCN(c3ccccc3F)CC2)S(=O)(=O)c2c(C)noc2C)cc1	9	-4	-9	-20	-13	/	/
O=S(=O)(NC1CC1)c1ccc(S(=O)(=O)N2CCCc3ccccc32)cc1	-5	5	-10	22*	-16	30*	28*
Cc1cccc(C(=O)N(CCc2ccccc2)Cc2ccccc2)c1[N+](=O)[O-]	-14	19	-15	24*	-31	24*	67*
COc1cccc(CNCCc2c[nH]c3ccccc23)c1OCc1ccccc1	-66	-10	5	56*	52*	60*	67*
O=C(NCCSc1c[nH]c2ccccc12)c1c(F)cccc1F	-5	2	2	23*	0	33*	33*
Cc1cc(C)c2cc(C#N)c(SCC(=O)Nc3cc(C)on3)nc2c1	-2	-17	-21	1	0	/	/
CCCCCCn1c2c(c(=N)c3c1CCC3)CCC2	-6	-3	-26	37*	6	42*	46*
CCOc1ccccc1NC(=O)C(NCC1(N2CCCCC2)CCCCC1)c1ccccc1 (configuration not stated)	-18	1	8	28*	18	25*	14
COc1cc(C(=O)N/N=C/c2sccc2C)cc(OC)c1OC	0	/	-35	28*	0	29*	31*
CNc1ccccc1C(=O)OCC(=O)c1ccc(F)cc1	-4	3	-6	23*	-4	7	16
O=C(O)/C=C/c1ccc(Cn2ccnc2)cc1	/	-21	/	/	/	/	/
Cc1ccc(S(=O)(=O)N(C)C)cc1NC(=O)COC(=O)/C=C/c1ccc2ccccc2n1	/	4	/	/	/	/	/
COc1ccc(N(C)S(=O)(=O)c2cccc(C(=O)NCC3CCCCC3)c2)cc1	7	/	-27	26*	-26	38*	38*
Oc1cccc(C=NCc2ccccc2)c1O	18	3	-1	-3	-3	/	/
COc1ccc(CCNC(=O)C2CCCN2C(=O)Nc2ccc(F)cc2)cc1OC (configuration not stated)	-4	-8	-2	-5	-2	/	/
O=C(NCc1cc(F)ccc1F)C1CCC(=O)N(C2CCCCCC2)C1 (configuration not stated)	7	0	1	-6	-31	/	/
O=C(CSc1nnnn1-c1cccc2c1CCCC2)NC1CCCC1	-8	7	-2	34*	-32	20	26*
